Our source for the MIC and Activity values is ChEMBL document CHEMBL1137736, “Substituted quinolinyl chalcones and quinolinyl pyrimidines as a new class of anti-infective agents” (Eur J Med Chem, 2009).

Series [1] has as its system Mycobacterium tuberculosis. Put plainly: Antitubercular activity against Mycobacterium tuberculosis H37Rv after 4 weeks by serial twofold dilution method. Format: functional. The method, boiled down:
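Serial twofold dilutions of a 1.0 mg/mL DMSO stock were incorporated into Middlebrook 7H10 agar slants with OADC. H37Rv grown on Lowenstein–Jensen medium was harvested in N-saline with 0.05% Tween-80 and dispersed with glass beads into a single-cell suspension. The working inoculum was 2 107 cfu/mL. MIC was the lowest concentration giving complete growth inhibition.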

Series [2] is described as follows: Cytotoxicity against mouse BMDM cells after 5 days by MTS assay. Format: cell-based. Conditions: 120 h. The method, boiled down:
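Mouse bone-marrow-derived macrophages plated at 10^5 cells/well in DMEM with antibiotics, 10% FBS, 15% (v/v) L-929 conditioned supernatant and non-essential amino acids. After compound exposure, incubated 5 days at 37 C, 5% CO2. MTS added and A490 read after 2 h, with DMSO wells as 100% survival. Toxic means 50% inhibition at 10-fold the MIC.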
In general terms: Tetrazolium assays rely on reduction of a dye to a coloured formazan, in cell work by metabolically active cells.

A further series has as its system Vero. The experiment in a line: Cytotoxicity against african green monkey Vero cells after 24 hrs by MTS assay. Format: cell-based. To be noted: chlorocebus sabaeus. The method, boiled down: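 VERO cells seeded at 10^4 cells/well in MEM with antibiotics and 10% FBS, incubated 24 h (37 C, 5% CO2). Medium then replaced by 5% FBS, antibiotic-free medium with compound or DMSO for 24 h. MTS added and A490 read after 2 h, with DMSO wells as 100% survival. Toxic means 50% inhibition at 10-fold the MIC.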

The test system of a further series is Plasmodium falciparum. Put plainly: Antimalarial activity as inhibition of schizont maturation against Plasmodium falciparum NF54 after 36 - 40 hrs. Format: functional. The method, boiled down: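 P. falciparum NF-54 kept in RPMI-1640 with 25 mM HEPES, 1% D-glucose, 0.23% sodium bicarbonate and 10% heat-inactivated human serum. Compounds tested in duplicate at 0.25–[…] in 96-well microassay with parasitized cells, 37 C, candle jar, 36–40 h. Giemsa-stained smears scored for ring maturation to schizonts. MIC is lowest concentration blocking complete schizont maturation.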

Values after ≈ are worked out from the molar mass of the structure shown. Active and inactive are the calls of the source.

In general, MIC refers to the smallest concentration in the dilution series that meets the test's criterion for growth inhibition. As to `COc1cccc(/C=C/C(=O)c2ccc(Nc3ccnc4cc(Cl)ccc34)cc2)c1OC`, inhibition of growth in series [1] (672 h) (MIC) required 3.12 µg/mL (≈ 7.01 µM). In addition, the Activity result (in series [2]; in the series with Vero) was “Non-toxic” throughout. Also, the MIC entry in the series on Plasmodium falciparum was “inactive”.

For the compound `CC(C)c1ccc(-c2cc(-c3ccc(Nc4ccnc5cc(Cl)ccc45)cc3)nc(N)n2)cc1`, the MIC came out at 6.25 µg/mL (≈ 13.4 µM) in series [1] (672 h) and 1 µg/mL (≈ 2.15 µM) against Plasmodium falciparum.

`NC(=O)c1cnccn1` [PYRAZINAMIDE] showed an MIC in series [1] (672 h) of 50 µg/mL (≈ 406 µM). Further, the Activity result (in series [2]; in the series with Vero) was “Non-toxic” throughout.

The compound `COc1ccc(OC)c(/C=C/C(=O)c2ccc(Nc3ccnc4cc(Cl)ccc34)cc2)c1` showed an MIC in series [1] (672 h) of 3.12 µg/mL (≈ 7.01 µM). The Activity entry (in series [2]; in the series on Vero) was “Non-toxic” in each case. Further, the MIC entry in the series with Plasmodium falciparum was “inactive”.

`Nc1nc(-c2ccc(Nc3ccnc4cc(Cl)ccc34)cc2)cc(-c2ccco2)n1` registered an MIC in series [1] (672 h) of 12.5 µg/mL (≈ 30.2 µM). Moreover, the MIC result with Plasmodium falciparum was “inactive”.

Turning to `Nc1nc(-c2ccc(Nc3ccnc4cc(Cl)ccc34)cc2)cc(-c2cccnc2)n1`, the MIC entry in series [1] was “inactive”. In addition, the MIC in the series on Plasmodium falciparum was determined as 1 µg/mL (≈ 2.35 µM).

In the case of `CSc1ccc(-c2cc(-c3ccc(Nc4ccnc5cc(Cl)ccc45)cc3)nc(N)n2)cc1`, the MIC entry in series [1] is “inactive”. Besides, in the series with Plasmodium falciparum, the MIC came to 1 µg/mL (≈ 2.13 µM).

With `COc1ccc(-c2cc(-c3ccc(Nc4ccnc5cc(Cl)ccc45)cc3)nc(N)n2)cc1`, the MIC entry in series [1] was “inactive”. It took 2 µg/mL (≈ 4.41 µM) to inhibit growth in the series with Plasmodium falciparum (MIC).

On to `COc1cc(-c2cc(-c3ccc(Nc4ccnc5cc(Cl)ccc45)cc3)nc(N)n2)cc(OC)c1OC`, for which it took 12.5 µg/mL (≈ 24.3 µM) to inhibit growth in series [1] (672 h) (MIC). Besides, the MIC entry in the series with Plasmodium falciparum is “inactive”.

In turn, `CCN(CC)CCCC(C)Nc1ccnc2cc(Cl)ccc12` (stereo unspecified) [CHLOROQUINE] came in with an MIC in the series on Plasmodium falciparum of 0.125 µg/mL (≈ 0.391 µM).

`O=C(/C=C/c1ccc(Cl)cc1)c1ccc(Nc2ccnc3cc(Cl)ccc23)cc1`: the MIC in series [1] (672 h) was 6.25 µg/mL (≈ 14.9 µM). In the series on Plasmodium falciparum, the MIC entry was “inactive”.
